The species named for assay [1] is Mus musculus. As to the kind of experiment: Sedative/muscle relaxant effects in male CD-1 mice was assessed with a Ugo Basile rotating drum and the dose causing 50% decrease in time (ED50) was evaluated. It is filed as functional. Put shortly:
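Rotating drum of 3 cm diameter at 16 rev/min; time on drum recorded 1 h after dosing. Mean for groups of 10 mice expressed as percentage of control group mean.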

Assay [2] is filed under the species Mus musculus. Nature of the assay: Dose of leptazol-inducing tonic seizures in CD-1 mice was determined and represented as ED50. It is filed as functional.
For assay [3], the target named is GABA-A receptor; anion channel. As to the kind of experiment: Binding affinity towards benzodiazepine receptor by the displacement of [3H]flunitrazepam from rat brain preparations. (In general: In a radioligand displacement assay an active substance lowers the binding of a labelled ligand.)
For assay [4], the system named is Rattus norvegicus. Nature of the assay: Minimum effective dose on oral administration. To be noted: read-out: MED. It is filed as functional. Put shortly:
(§1)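 Food-motivated conflict test in trained Lister rats: five alternating 4-min FI30 unpunished and five 3-min FR5 punished components. Dosing po 30 min before testing, first at 50 mg/kg in four rats, then at decreasing doses (20, 10, 5, 2, 1 mg/kg) if active. MED is the dose giving a significant rise in punished responding (Mann-Whitney U).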

The test system of assay [5] is Rattus norvegicus. As to the kind of experiment: Compound was tested for conflict antagonism of chlordiazepoxide (CDZP) at 10 mg/kg orally. Format: functional. To be noted: po, read-out: MED. Put shortly:
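Food-motivated conflict test in trained Lister rats: test compound given po with 10 mg/kg po chlordiazepoxide. Effect compared with chlordiazepoxide alone in the same rats in separate assays. Schedule of five alternating 4-min FI30 unpunished and five 3-min FR5 punished components.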

For assay [6], the species on record is Mus musculus. Nature of the assay: Sedative/muscle relaxant effects in male CD-1 mice was assessed with a Ugo Basile rotating drum and the dose causing 50% decrease in time (ED50) was calculated. Format: functional. Put shortly: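 Male CD-1 mice, groups of 10, were placed on a rotating drum (3 cm diameter, 16 rev/min) 1 h after dosing and their time on the drum was recorded. The group mean was expressed as a percentage of the control group mean. The dose giving a 50% decrease came from best-fit lines through at least three dose-effect points, with 95% confidence limits by Litchfield and Wilcoxon.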

For assay [7], the species on record is Mus musculus. Nature of the assay: The dose of leptazol-inducing tonic seizures in CD-1 mice was determined and represented as ED50. Format: functional.
The test system of assay [8] is Rattus norvegicus. As to the kind of experiment: Compound was tested for the minimum effective dose (MED) on oral administration; value ranges from 10-50 mg/Kg. Format: functional. The note with it: read-out: MED. Put shortly:
as §1

The test system of assay [9] is Rattus norvegicus. Nature of the assay: Compound was tested for the minimum effective dose (MED) on oral administration; value ranges from 2-5 mg/Kg. To be noted: read-out: MED. It is filed as functional. Put shortly:
as §1

The test system of assay [10] is Mus musculus. Nature of the assay: Intraperitoneal dose of leptazol-inducing tonic seizures in CD-1 mice was determined and represented as ED50. Format: functional. To be noted: ip.
The test system of assay [11] is Rattus norvegicus. As to the kind of experiment: Compound was tested for the minimum effective dose (MED) on oral administration; value ranges from 1-2 mg/Kg. To be noted: read-out: MED. Format: functional. Put shortly:
as §1

A word on the ED50: it is the midpoint of the dose-response relation. Usually IC50 stands for the concentration needed to halve the response being measured. Higher therefore signals weaker potency.

Molecules are shown by their SMILES.

Take `CCCc1c(OC)nc2nc(-c3noc(C)n3)cn2c1C`: the values for the ED50 in the assay listed under Mus musculus [1] and in the assay listed under Mus musculus [2] were 16.5 mg/kg and 13 mg/kg, respectively. In assay [3], this compound registered an IC50 of 1600 nM. The minimal effective dose in the assay on Rattus norvegicus [4] was 5 mg/kg.
In [3], `CCc1c(OC)nc2nc(-c3cnco3)cn2c1C` came in with an IC50 of 2500 nM. Moreover, the minimal effective dose with Rattus norvegicus [4] was greater than 50 mg/kg.
`COc1nc2nc(-c3noc(C)n3)cn2c2c1CCCC2` [TANIPLON]: the ED50 was greater than 100 mg/kg in the assay listed under Mus musculus [1] and 55 mg/kg in the assay filed under Mus musculus [2]. For the same compound, the half-maximal inhibitory concentration (IC50) in assay [3] came to 560 nM. For the same compound, the minimal effective dose with Rattus norvegicus [4] came out at 5 mg/kg.
For `CCc1c(OC)nc2nc(-c3n[nH]c(C)n3)cn2c1C`, the IC50 in [3] was greater than 10000 nM. For the same compound, the minimal effective dose in the assay on Rattus norvegicus [4] was greater than 50 mg/kg.
The compound `CCc1c(OC)nc2nc(-c3nc(C)c(C)s3)cn2c1C` came in with an IC50 in assay [3] of 2500 nM. Further, the minimal effective dose with Rattus norvegicus [5] and in the assay with Rattus norvegicus [4] was greater than 50 mg/kg throughout.
In the case of `CCc1c(SC)nc2nc(-c3noc(C)n3)cn2c1C`, the IC50 in [3] came to 160 nM. Also, the minimal effective dose in the assay with Rattus norvegicus [4] came to 2 mg/kg.
On the same counts, the results for `CCCc1nnc(-c2cn3c(C)c(CC)c(OC)nc3n2)o1` are greater than 10000 nM and 50 mg/kg.
`CCc1nnc(-c2cn3c(C)c(CC)c(OC)nc3n2)o1` yielded an IC50 in assay [3] greater than 10000 nM. Moreover, the minimal effective dose in the assay on Rattus norvegicus [4] amounted to 50 mg/kg.
Take `CNC1=Nc2ccc(Cl)cc2C(c2ccccc2)=[N+]([O-])C1` [CHLORDIAZEPOXIDE]: the ED50 in the assay listed under Mus musculus [6] is 6.8 mg/kg; in the assay listed under Mus musculus [7], 1.9 mg/kg. For the same compound, the minimal effective dose in the assay on Rattus norvegicus [4] stood at 2 mg/kg.
`CCc1c(OC)nc2nc(-c3nnc(C(F)(F)F)o3)cn2c1C` returned an IC50 in assay [3] greater than 10000 nM. The minimal effective dose in the assay with Rattus norvegicus [8] is 10 mg/kg.
`COc1nc2nc(-c3nnc(C)o3)cn2c2c1CCCC2`: in assay [3], the IC50 was found to be 3200 nM. For the same compound, the minimal effective dose with Rattus norvegicus [4] was greater than 50 mg/kg.
As for `CCc1c(OC)nc2nc(-c3nnc(C)s3)cn2c1C`, in the assay on Rattus norvegicus [9], the minimal effective dose was determined as 2 mg/kg. For the same compound, the IC50 in [3] is greater than 10000 nM.
Consider `CCc1c(SC)nc2nc(-c3nc(C)cs3)cn2c1C`, for which, in [3], the IC50 came out at 80 nM. For the same compound, the minimal effective dose in the assay on Rattus norvegicus [5] is 50 mg/kg; in the assay on Rattus norvegicus [4] it was greater than 50 mg/kg.
In the case of `CCCc1c(OC)nc2nc(-c3nc(C)cs3)cn2c1C`, the IC50 in assay [3] was 100 nM. Further, the figures for the minimal effective dose in the assay on Rattus norvegicus [5] and in the assay on Rattus norvegicus [4] were 50 mg/kg and greater than 50 mg/kg, respectively.
Consider `CCc1c(OC)nc2nc(-c3nc(C)cs3)cn2c1C`, for which the ED50 with Mus musculus [10] stood at 1.7 mg/kg. Besides, the IC50 in assay [3] turned out to be 112 nM. The figures for the minimal effective dose in the assay with Rattus norvegicus [5] and in the assay on Rattus norvegicus [4] were 10 mg/kg and greater than 50 mg/kg, respectively.
In assay [3], `C/C=C/c1c(OC)nc2nc(-c3nnc(C)o3)cn2c1C` returned an IC50 greater than 10000 nM. Moreover, the minimal effective dose in the assay with Rattus norvegicus [4] is greater than 50 mg/kg.
In assay [3], `CCc1c(OC)nc2nc(-c3cc(C)no3)cn2c1C` returned an IC50 of 4500 nM. Further, in the assay on Rattus norvegicus [4], the minimal effective dose worked out at 50 mg/kg.
For `CCc1c(SC)nc2nc(-c3nnc(C)o3)cn2c1C`, the IC50 in [3] came out at 320 nM. Further, the minimal effective dose in the assay with Rattus norvegicus [4] turned out to be 5 mg/kg.
In assay [3], `C=CCc1c(OC)nc2nc(-c3nc(C)cs3)cn2c1C` showed an IC50 of 100 nM. Further, the minimal effective dose in the assay on Rattus norvegicus [5] and with Rattus norvegicus [4] was greater than 50 mg/kg in each case.
Take `CCc1c(OC)nc2nc(-c3cc(C)[nH]n3)cn2c1C`: in [3], the IC50 was 5000 nM. The minimal effective dose in the assay on Rattus norvegicus [4] was greater than 50 mg/kg.
With `COc1nc2nc(-c3nc(C)cs3)cn2c2c1CCCC2`, the IC50 in assay [3] was determined as 22 nM. The minimal effective dose in the assay on Rattus norvegicus [5] and with Rattus norvegicus [4] was greater than 50 mg/kg throughout.
As for `CCc1c(OC)nc2nc(-c3nnc(C)o3)cn2c1C`, the ED50 in the assay listed under Mus musculus [1] was greater than 200 mg/kg; in the assay listed under Mus musculus [2], 20 mg/kg. Moreover, in the assay with Rattus norvegicus [4], the minimal effective dose worked out at 2 mg/kg.
Take `CCc1c(OC)nc2nc(-c3noc(C)n3)cn2c1C` [FASIPLON]: the ED50 amounted to 17 mg/kg in the assay filed under Mus musculus [1] and 7.4 mg/kg in the assay listed under Mus musculus [2]. The minimal effective dose with Rattus norvegicus [9] is 2 mg/kg. The same compound displayed an IC50 in [3] of 500 nM.
On to `CCc1c(OC)nc2nc(-c3nnc(-c4ccccc4)o3)cn2c1C`, for which the IC50 in [3] is greater than 10000 nM. Further, the minimal effective dose with Rattus norvegicus [4] is greater than 50 mg/kg.
Take `CCCc1c(OC)nc2nc(-c3nnc(C)o3)cn2c1C`: in assay [3], the IC50 stood at 7900 nM. The minimal effective dose in the assay on Rattus norvegicus [4] amounted to 10 mg/kg.
`CCOC(=O)c1csc(-c2cn3c(C)c(CC)c(OC)nc3n2)n1` gave an IC50 in [3] of 2800 nM. For the same compound, the minimal effective dose with Rattus norvegicus [4] is greater than 50 mg/kg.
`CCc1c(OC)nc2nc(-c3noc(C)n3)c(Cl)n2c1C` yielded an IC50 in [3] of 10000 nM. The minimal effective dose in the assay with Rattus norvegicus [4] stood at 10 mg/kg.
For `CCc1c(OC)nc2nc(-c3nnco3)cn2c1C` the same measures were 10000 nM and greater than 50 mg/kg.
In the case of `CCc1c(OC)nc2nc(-c3nc(C)no3)cn2c1C`, the ED50 was greater than 100 mg/kg in the assay filed under Mus musculus [1] and 14 mg/kg in the assay listed under Mus musculus [2]. The same compound showed an IC50 in [3] of 630 nM. For the same compound, in the assay with Rattus norvegicus [4], the minimal effective dose was 5 mg/kg.
With `C=CCc1c(OC)nc2nc(-c3noc(C)n3)cn2c1C`, the IC50 in [3] is 560 nM. The minimal effective dose in the assay with Rattus norvegicus [4] was 10 mg/kg.
Compound `CCc1csc(-c2cn3c(C)c(CC)c(OC)nc3n2)n1` returned an IC50 in assay [3] of 220 nM. Further, the minimal effective dose with Rattus norvegicus [5] and in the assay with Rattus norvegicus [4] was 50 mg/kg each time.
On to `CCc1c(OC)nc2nc(-c3nccs3)cn2c1C`, for which, in [3], the IC50 is 200 nM. Besides, the minimal effective dose in the assay on Rattus norvegicus [5] was determined as 10 mg/kg.
`CCc1c(OC)nc2nc(-c3nc(C(F)(F)F)cs3)cn2c1C`: the IC50 in assay [3] came to 2000 nM. The minimal effective dose in the assay on Rattus norvegicus [5] and with Rattus norvegicus [4] was greater than 50 mg/kg each time.
For the compound `CCc1c(OC)nc2nc(-c3noc(C(F)(F)F)n3)cn2c1C`, the ED50 was greater than 200 mg/kg in the assay listed under Mus musculus [1] and 70 mg/kg in the assay listed under Mus musculus [7]. For the same compound, the minimal effective dose in the assay with Rattus norvegicus [11] worked out at 1 mg/kg.
For `C=CCc1c(OC)nc2nc(-c3nnc(C)o3)cn2c1C`, in [3], the IC50 worked out at 2500 nM. Also, in the assay on Rattus norvegicus [4], the minimal effective dose worked out at 10 mg/kg.
`CCc1c(OC)nc2nc(-c3noc(C)n3)c(Br)n2c1C`: the IC50 in assay [3] is 10000 nM. In the assay on Rattus norvegicus [4], the minimal effective dose is 10 mg/kg.
